For data set [1], the system named is A549. As to the kind of experiment: Antiproliferative activity against human A549 cells overexpressing EGFR assessed as reduction in cell viability at 1 to 60 uM incubated for 72 hrs by MTT assay. Format: functional, cell-based. (In general: Formazan colour is commonly taken as a measure of viable cells.)
Data set [2] has as its target Receptor tyrosine-protein kinase erbB-2 (Homo sapiens) (UniProt P04626). As to the kind of experiment: Inhibition of human recombinant GST-tagged HER2 (catalytic domain 676 to end residues) autophosphorylation expressed in baculovirus infected Sf9 cells using poly( Glu, Tyr) 4:1 as substrate at 1 uM incubated for 60 mins by ELISA relative to control. Put shortly: (§1)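 Wells coated with poly-Glu,Tyr (4:1), 20 µg/well overnight at 4 °C, then blocked with 5% BSA. GST-HER2 added at 200 ng/mL final in HEPES/NaCl/NaVO₄/BSA buffer. Reaction started with ATP spanning Km plus 10 mM MnCl₂ final, run 60 min at 37 °C, stopped with EDTA. Phosphotyrosine detected with HRP anti-pTyr and ABTS at 405 nm; triplicate.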
For orientation: An ELISA detects its analyte on a solid surface through an enzyme-linked reagent.

Data set [3] has as its system HCC1954. As to the kind of experiment: Antiproliferative activity against human HCC1954 cells overexpressing HER2 assessed as reduction in cell viability at 1 to 60 uM incubated for 72 hrs by MTT assay. Format: functional, cell-based.
For data set [4], the target named is Receptor tyrosine-protein kinase erbB-2 (Homo sapiens) (UniProt P04626). As to the kind of experiment: Inhibition of HER2 autophosphorylation in human HCC1954 cells overexpressing HER2 at 0.02 to 2 uM incubated for 1 hr by Western blot analysis. Format: cell-based. The method in brief: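 HCC-1954 cells at 60-70% confluence exposed to 0.02 and 2 μM compound for 1 h, then lysed in RIPA with protease inhibitors. About 10 µg protein separated by SDS-PAGE and blotted to PVDF. Phospho- and total HER2 antibodies at 1:1000, HRP secondaries, ECL read-out; β-actin used for normalization.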
Background: Immunoblotting shows a protein as a band on a membrane.

Data set [5] shares this target. As to the kind of experiment: Inhibition of human recombinant GST-tagged HER2 (catalytic domain 676 to end residues) autophosphorylation expressed in baculovirus infected Sf9 cells using poly( Glu, Tyr) 4:1 as substrate at 10 uM incubated for 60 mins by ELISA relative to control. The method in brief:
as §1

The target of data set [6] is Epidermal growth factor receptor (Homo sapiens) (UniProt P00533). As to the kind of experiment: Inhibition of EGFR autophosphorylation in human A549 cells overexpressing EGFR at 1 to 10 uM treated with compound for 10 mins prior to EGF stimulation for 10 mins by Western blot analysis. Format: cell-based. The method in brief:
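A549 cells grown to 60-70% confluence, then serum-starved 24 h. Exposed to compound for 10 min, then stimulated with 100 ng/mL EGF for 10 min at 37 °C and lysed in RIPA with protease inhibitors. About 10 µg protein run on SDS-PAGE, blotted to PVDF. Phospho- and total EGFR probed at 1:1000, HRP secondaries, ECL detection; β-actin for normalization.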

The test system of data set [7] is HCC1954. As to the kind of experiment: Antiproliferative activity against human HCC1954 cells overexpressing HER2 assessed as reduction in cell viability incubated for 72 hrs by MTT assay. The format is functional, cell-based. To be noted: HCC1954, 72 h. Put shortly: (§2)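 Cells seeded at 5×10^3/well in complete medium (DMEM or RPMI, 10% FBS) and left 24 h at 37 °C, 5% CO2. Compounds added at 0.5–150 μM for 72 h. MTT (0.3 mg/mL in PBS) applied for 3 h, formazan dissolved in DMSO, OD read at 570 nm against 650 nm reference. IC50 from four-parameter logistic fit; three experiments in triplicate.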

Data set [8] relates to A549. Description: Antiproliferative activity against human A549 cells overexpressing EGFR assessed as reduction in cell viability incubated for 72 hrs by MTT assay. The format is functional, cell-based. The following applies: A549, 72 h. The method in brief:
as §2

Data set [9] is described as follows: Cmax in C57BL/6N mouse at 34 micromol/kg, po measured upto 24 hrs by LC-MS/MS analysis. Format: ADME, organism-based. Details: route oral. To be noted: in vivo, 34 µmol/kg. Put shortly: (§3)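 Male C57BL/6N mice, 10-12 weeks old, n = 5 per group, fasted overnight, single oral gavage dose in 0.5% carboxymethyl cellulose: 0.1% Tween 80 in water. Serial tail bleeds of 10 μL at 0.25, 0.5, 1, 2, 4, 6, 8 and 24 h into 0.1 M citric acid pH 4.5, stored at -80 °C. Samples processed by protein precipitation and evaporation, then quantified in blood by LC-MS/MS.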

The nature of data set [10]: AUC (0 to 24 hrs) in C57BL/6N mouse at 34 micromol/kg, po measured upto 24 hrs by LC-MS/MS analysis. Format: ADME, organism-based. Set-up: time < 24 hr, route oral. The following applies: in vivo, 34 µmol/kg. The method in brief:
as §3

Data set [11] can be described thus: Tmax in C57BL/6N mouse at 34 micromol/kg, po measured upto 24 hrs by LC-MS/MS analysis. To be noted: in vivo, 34 µmol/kg. The format is ADME, organism-based. Put shortly:
as §3

A short description of data set [12]: AUC (1 to 48 hrs) in human A549 cells overexpressing EGFR at 1 uM measured per 0.1 million cells by LC-MS/MS analysis. The following applies: a549, 48 h.
Data set [13] concerns MCF7. As to the kind of experiment: Antiproliferative activity against human MCF7 cells assessed as reduction in cell viability incubated for 72 hrs by MTT assay. The format is functional, cell-based. To be noted: MCF7, 72 h. Put shortly: as §2
In data set [14] the test system is NCI-H1975. As to the kind of experiment: Antiproliferative activity against human NCI-H1975 cells assessed as reduction in cell viability incubated for 72 hrs by MTT assay. Format: functional, cell-based. To be noted: NCI-H1975, 72 h. The method in brief: as §2
The nature of data set [15]: Drug uptake in human A549 cells overexpressing EGFR at 1 uM measured after 48 hrs by LC-MS/MS analysis. The format is ADME, cell-based. The following applies: a549, 48 h. The method in brief:
(§4)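 A549 cells plated at 1.5×10^5 cells/well and exposed to 1 µM compound for 1, 4, 8, 24 and 48 h. Cells washed twice with ice-cold PBS, then lysed. Intracellular amount measured by LC-MS/MS against standard curves with a stable internal standard.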

Data set [16] concerns A549. Description: Antitumor activity against human A549 cells overexpressing EGFR xenografted in NOD/SCID mouse assessed as tumor volume at 86 micromol/kg, po administered once daily for 27 days measured at day 27 at 2 hrs after last administered dose (reference value: 1869 +/- 134 mm3). Format: functional. Put shortly:
(§5)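 NOD/SCID mice (n=4 per group, 2 male, 2 female) injected in each flank with 5×10⁶ A549 cells in DMEM, 10% FBS. Daily oral dosing started at about 150–160 mm³ tumors; vehicle 0.5% carboxymethyl cellulose: 0.1% Tween 80 in water. Caliper measurements every three days, V = π×D×d²/6. Body weight and signs of discomfort monitored. Study ended day 27, 2 h post last dose.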

A short description of data set [17]: Drug concentration in NOD/SCID mouse blood xenografted with human A549 cells overexpressing EGFR at 86 micromol/kg, po administered once daily for 27 days and measured at day 27 at 2 hrs after last administered dose by LC-MS/MS analysis. Format: ADME, organism-based. To be noted: 86 µmol/kg, read-out: Ct. Put shortly: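 A549 xenografts in NOD/SCID mice dosed orally once daily for 27 days, vehicle 0.5% carboxymethyl cellulose: 0.1% Tween 80 in water. Blood collected 2 h after the final dose on day 27, with animals euthanized under isoflurane. Drug level quantified by LC-MS/MS.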

Data set [18] can be described thus: Drug uptake in human A549 cells overexpressing EGFR at 1 uM measured after 24 hrs by LC-MS/MS analysis. The format is ADME, cell-based. The following applies: a549, 24 h. Put shortly: as §4
A short description of data set [19]: Toxicity in NOD/SCID mouse xenografted with human A549 cells overexpressing EGFR assessed as changes in body weight at 86 micromol/kg, po administered once daily for 27 days. Format: organism-based. To be noted: in vivo, 648 h. Put shortly:
as §5

Activity calls are given as the source filed them. The calls are words filed in the database; no cut-off is given here.

The results in this text go back to ChEMBL document CHEMBL4350987, “Design, synthesis and biological evaluation of novel substituted purine isosters as EGFR kinase inhibitors, with promising pharmacokinetic profile and in vivo efficacy” (Eur J Med Chem, 2019).

A word on the inhibition: it is the relative decrease from the control value, in per cent. As a reminder, the IC50 is the concentration needed to halve the response being measured. As usually defined, the Cmax is the peak of the concentration-time curve. As a reminder, the AUC(0-t) is the area under the concentration-time curve up to a stated or last time point. Low values mean low exposure, high ones high exposure. Usually Tmax stands for the time at which the peak concentration occurs.

Sequence of Receptor tyrosine-protein kinase erbB-2 (Homo sapiens) (P04626 whole entry, the tested form may be a part): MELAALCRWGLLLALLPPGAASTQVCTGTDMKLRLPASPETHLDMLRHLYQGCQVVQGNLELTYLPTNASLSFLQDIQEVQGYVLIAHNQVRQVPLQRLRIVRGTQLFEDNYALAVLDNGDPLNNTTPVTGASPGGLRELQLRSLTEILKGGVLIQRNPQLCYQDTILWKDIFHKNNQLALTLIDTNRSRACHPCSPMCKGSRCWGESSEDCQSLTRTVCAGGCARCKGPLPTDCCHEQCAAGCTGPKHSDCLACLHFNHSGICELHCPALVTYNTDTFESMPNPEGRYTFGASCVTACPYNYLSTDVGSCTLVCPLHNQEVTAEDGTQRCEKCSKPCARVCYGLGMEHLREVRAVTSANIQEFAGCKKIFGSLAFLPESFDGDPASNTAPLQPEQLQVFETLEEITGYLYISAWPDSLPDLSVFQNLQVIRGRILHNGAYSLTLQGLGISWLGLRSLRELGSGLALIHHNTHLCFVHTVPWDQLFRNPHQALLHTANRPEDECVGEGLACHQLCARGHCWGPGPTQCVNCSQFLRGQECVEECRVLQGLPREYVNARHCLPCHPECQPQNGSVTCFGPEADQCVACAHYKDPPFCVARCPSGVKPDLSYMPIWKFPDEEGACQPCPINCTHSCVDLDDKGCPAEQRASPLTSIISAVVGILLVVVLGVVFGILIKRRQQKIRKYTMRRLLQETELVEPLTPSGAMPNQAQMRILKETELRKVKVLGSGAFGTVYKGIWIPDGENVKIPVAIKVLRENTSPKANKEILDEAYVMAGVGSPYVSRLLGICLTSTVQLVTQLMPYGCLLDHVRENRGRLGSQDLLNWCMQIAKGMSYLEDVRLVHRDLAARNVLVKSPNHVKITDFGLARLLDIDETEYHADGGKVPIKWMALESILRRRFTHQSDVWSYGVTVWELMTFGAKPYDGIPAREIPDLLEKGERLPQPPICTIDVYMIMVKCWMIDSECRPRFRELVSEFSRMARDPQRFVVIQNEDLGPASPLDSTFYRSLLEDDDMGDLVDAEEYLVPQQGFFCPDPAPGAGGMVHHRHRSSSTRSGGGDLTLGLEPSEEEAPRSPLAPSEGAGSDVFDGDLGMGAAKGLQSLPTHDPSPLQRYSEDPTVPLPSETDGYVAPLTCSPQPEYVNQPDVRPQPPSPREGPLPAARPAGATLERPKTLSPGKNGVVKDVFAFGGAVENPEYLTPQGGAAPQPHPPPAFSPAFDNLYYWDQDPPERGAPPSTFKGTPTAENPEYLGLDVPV
Sequence of Epidermal growth factor receptor (Homo sapiens) (P00533 whole entry): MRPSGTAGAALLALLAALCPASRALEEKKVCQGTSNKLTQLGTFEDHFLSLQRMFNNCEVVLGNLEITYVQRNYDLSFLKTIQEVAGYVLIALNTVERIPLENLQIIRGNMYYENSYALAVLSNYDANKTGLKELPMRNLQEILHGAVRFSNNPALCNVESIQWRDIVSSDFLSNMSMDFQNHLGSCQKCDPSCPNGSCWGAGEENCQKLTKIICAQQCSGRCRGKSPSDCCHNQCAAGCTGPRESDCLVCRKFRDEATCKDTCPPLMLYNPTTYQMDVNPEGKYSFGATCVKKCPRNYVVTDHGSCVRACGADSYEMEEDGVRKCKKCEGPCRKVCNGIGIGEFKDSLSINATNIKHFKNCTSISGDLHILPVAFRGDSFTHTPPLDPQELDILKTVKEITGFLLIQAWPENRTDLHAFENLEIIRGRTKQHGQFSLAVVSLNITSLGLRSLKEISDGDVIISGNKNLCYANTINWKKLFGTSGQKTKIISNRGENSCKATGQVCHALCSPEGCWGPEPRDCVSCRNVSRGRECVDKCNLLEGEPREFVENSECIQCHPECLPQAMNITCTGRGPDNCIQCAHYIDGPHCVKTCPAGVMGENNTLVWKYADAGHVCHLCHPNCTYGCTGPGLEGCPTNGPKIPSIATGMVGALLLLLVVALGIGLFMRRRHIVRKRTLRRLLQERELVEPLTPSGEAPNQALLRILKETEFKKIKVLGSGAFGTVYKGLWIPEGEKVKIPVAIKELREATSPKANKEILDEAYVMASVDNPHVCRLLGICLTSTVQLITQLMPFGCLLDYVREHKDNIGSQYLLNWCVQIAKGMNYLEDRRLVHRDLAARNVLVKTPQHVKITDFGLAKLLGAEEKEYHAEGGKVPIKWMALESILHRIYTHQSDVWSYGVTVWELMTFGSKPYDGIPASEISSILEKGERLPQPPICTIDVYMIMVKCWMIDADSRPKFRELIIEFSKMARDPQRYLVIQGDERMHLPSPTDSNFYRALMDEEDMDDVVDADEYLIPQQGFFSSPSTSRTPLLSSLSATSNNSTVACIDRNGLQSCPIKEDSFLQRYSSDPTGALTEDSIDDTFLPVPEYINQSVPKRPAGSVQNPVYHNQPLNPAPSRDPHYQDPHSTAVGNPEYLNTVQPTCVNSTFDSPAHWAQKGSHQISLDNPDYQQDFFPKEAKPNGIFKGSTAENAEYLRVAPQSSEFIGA

Take `CS(=O)(=O)CCNCc1ccc(-c2nc3c(Nc4ccc(OCc5cccc(F)c5)c(Cl)c4)ccnc3[nH]2)o1`: the inhibition entry in [1] and in [3] was “inactive” throughout. Besides, the inhibition in [2] is 33%; in [5], 46%. In addition, the inhibition entry in [4] and in data set [6] was “Active” each time.

Turning to `Fc1cccc(COc2ccc(Nc3nccc4[nH]c(-c5ccco5)nc34)cc2Cl)c1`, the inhibition result in data set [1] and in [3] was “inactive” throughout. Further, the results for the inhibition in data set [2] and in [5] were 82% and 86%, respectively.

As for `Fc1cccc(COc2ccc(Nc3ncc(F)c4[nH]c(-c5ccco5)nc34)cc2Cl)c1`, the inhibition in data set [2] turned out to be 10%; in data set [5], 79%.

Turning to `CS(=O)(=O)CCNCc1ccc(-c2nc3c(Nc4ccc(OCc5cccc(F)c5)c(Cl)c4)nccc3[nH]2)o1`, the inhibition in [2] was found to be 25%; in data set [5], 34%. In addition, the inhibition result in data set [4] and in data set [6] was “Active” each time.

Regarding `CS(=O)(=O)CCNCc1ccc(-c2nc3c(Nc4ccc(OCc5cccc(F)c5)c(Cl)c4)ncnc3[nH]2)o1`, the 50% inhibitory concentration (IC50) was determined as 14 µM in data set [7], 33 µM in [8], 105 µM in data set [13] and 30 µM in [14]. In [9], this compound displayed a Cmax of 70 nM. Besides, the inhibition entry in data set [1], in [3] and in data set [6] was “Active” throughout. The compound also came in with an area under the curve AUC(0-t) at 24 h in data set [10] of 0.87 µM·h. The figures for the inhibition in [2] and in data set [5] were 28% and 32%, respectively. Besides, the Tmax in [11] is 2 h. In [12], the AUC is reported as 0.35 nmol/100.000 cells x h. Also, the Drug uptake in data set [15] was 0.01 nmol/100,000 cells.

Turning to `CS(=O)(=O)CCNCc1ccc(-c2ccc3ncnc(Nc4ccc(OCc5cccc(F)c5)c(Cl)c4)c3c2)o1` [LAPATINIB], the IC50 in data set [7] was 5 µM; in data set [8], 11 µM; in data set [13], 95 µM; in data set [14], 9 µM. In data set [9], this compound came in with a Cmax of 1470 nM. This compound showed an AUC(0-t) at 24 h in [10] of 6.7 µM·h. Also, the inhibition in data set [2] was determined as 86%; in data set [5], 97%. In [16], the Activity came out at 1338 mm3. For the same compound, the Tmax in data set [11] stood at 2 h. In addition, the inhibition result in data set [4] was “Active”. This compound also returned an AUC in [12] of 1.06 nmol/100.000 cells x h. Besides, the concentration at 2 h in data set [17] came out at 2810 nM. In addition, the Drug uptake in data set [15] is 0.02 nmol/100,000 cells.

Take `Fc1cccc(COc2ccc(Nc3ccnc4[nH]c(-c5ccco5)nc34)cc2Cl)c1`: the IC50 in [7] came to 9 µM; in data set [8] it was 3 µM; in [13], 126 µM; in data set [14], 10 µM. Moreover, in data set [9], the Cmax is 300 nM. For the same compound, the inhibition result in data set [1], in data set [3] and in data set [6] was “Active” each time. The same compound returned an area under the curve AUC(0-t) at 24 h in data set [10] of 2.1 µM·h. Moreover, the results for the inhibition in data set [2] and in data set [5] were 24% and 58%, respectively. Besides, the Activity in data set [16] is 1311 mm3; in data set [19] it was “Non-Toxic”. In addition, the Tmax in [11] was found to be 2 h. In [12], this compound showed an AUC of 1.5 nmol/100.000 cells x h. Besides, the Drug uptake entry in data set [18] is “Active”; in data set [15], 0.04 nmol/100,000 cells. The concentration at 2 h in data set [17] worked out at 640 nM.

Turning to `Fc1cccc(COc2ccc(Nc3ncnc4[nH]c(-c5ccco5)nc34)cc2Cl)c1`, the inhibition entry in [1], in data set [3] and in data set [4] was “Active” in each case. Moreover, the values for the inhibition in data set [2] and in data set [5] were 51% and 86%, respectively.

Regarding `CS(=O)(=O)CCNCc1ccc(-c2nc3c(Nc4ccc(OCc5cccc(F)c5)c(Cl)c4)ncc(F)c3[nH]2)o1`, the inhibition came out at 0% in data set [2] and 13% in data set [5]. In addition, in data set [4], the inhibition result was “Active”.
